One may read the IC50 as the point on the concentration scale where inhibition reaches its midpoint. The inhibition is how much of the control response was suppressed.

The results in this text go back to ChEMBL document CHEMBL4765409, “Synthesis and biological evaluation of geniposide derivatives as potent and selective PTPlB inhibitors” (Eur J Med Chem, 2020).

The target of experiment [1] is T1, Tyrosine-protein phosphatase non-receptor type 1 (Homo sapiens, UniProt P18031).
T1 sequence (P18031 whole entry): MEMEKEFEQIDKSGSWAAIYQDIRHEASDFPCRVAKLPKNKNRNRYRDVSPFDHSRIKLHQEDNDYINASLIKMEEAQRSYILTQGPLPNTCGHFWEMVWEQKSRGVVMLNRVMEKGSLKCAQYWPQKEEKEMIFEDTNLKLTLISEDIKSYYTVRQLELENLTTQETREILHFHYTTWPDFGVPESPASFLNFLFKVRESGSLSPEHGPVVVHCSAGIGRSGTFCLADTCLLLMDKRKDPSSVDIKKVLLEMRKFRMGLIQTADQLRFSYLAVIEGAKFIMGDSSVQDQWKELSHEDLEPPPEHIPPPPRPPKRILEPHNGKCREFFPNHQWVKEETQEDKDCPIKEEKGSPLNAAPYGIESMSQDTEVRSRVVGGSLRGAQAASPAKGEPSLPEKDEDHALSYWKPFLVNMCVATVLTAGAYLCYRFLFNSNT
Nature of the experiment: Inhibition of recombinant human PTP1B using pNPP as substrate measured after 30 mins. The essentials:
(§1)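 75 nM recombinant enzyme (PTP1B, TCPTP or SHP2) with 2.5 mM pNPP in 10 mM Tris, 25 mM NaCl, 1 mM EDTA, pH 7.1; compounds added from DMSO. Reaction run 30 min at room temperature, stopped with 2.0 N NaOH, pNP read at 405 nm. Sodium vanadate as positive control. IC50 from enzyme progress curves; means of triplicates, repeated twice.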

In experiment [2] the target is T2, Tyrosine-protein phosphatase non-receptor type 2 (Homo sapiens, UniProt P17706).
T2 sequence (P17706 whole entry): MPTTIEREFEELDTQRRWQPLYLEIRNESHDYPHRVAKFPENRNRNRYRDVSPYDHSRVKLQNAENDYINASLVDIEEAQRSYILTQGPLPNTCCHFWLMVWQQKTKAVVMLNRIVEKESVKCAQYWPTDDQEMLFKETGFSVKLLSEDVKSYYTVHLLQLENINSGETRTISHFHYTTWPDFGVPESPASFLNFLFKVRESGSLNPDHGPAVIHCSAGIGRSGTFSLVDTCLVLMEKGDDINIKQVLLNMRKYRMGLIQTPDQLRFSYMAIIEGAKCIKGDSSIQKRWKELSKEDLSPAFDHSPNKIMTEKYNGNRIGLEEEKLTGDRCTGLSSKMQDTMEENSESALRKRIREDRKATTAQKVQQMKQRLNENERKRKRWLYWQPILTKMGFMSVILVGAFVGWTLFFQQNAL
Nature of the experiment: Inhibition of recombinant human TCPTP using pNPP as substrate measured after 30 mins. The procedure, abridged: as §1

Experiment [3] addresses T3, Tyrosine-protein phosphatase non-receptor type 11 (Homo sapiens, UniProt Q06124).
T3 sequence (Q06124 whole entry): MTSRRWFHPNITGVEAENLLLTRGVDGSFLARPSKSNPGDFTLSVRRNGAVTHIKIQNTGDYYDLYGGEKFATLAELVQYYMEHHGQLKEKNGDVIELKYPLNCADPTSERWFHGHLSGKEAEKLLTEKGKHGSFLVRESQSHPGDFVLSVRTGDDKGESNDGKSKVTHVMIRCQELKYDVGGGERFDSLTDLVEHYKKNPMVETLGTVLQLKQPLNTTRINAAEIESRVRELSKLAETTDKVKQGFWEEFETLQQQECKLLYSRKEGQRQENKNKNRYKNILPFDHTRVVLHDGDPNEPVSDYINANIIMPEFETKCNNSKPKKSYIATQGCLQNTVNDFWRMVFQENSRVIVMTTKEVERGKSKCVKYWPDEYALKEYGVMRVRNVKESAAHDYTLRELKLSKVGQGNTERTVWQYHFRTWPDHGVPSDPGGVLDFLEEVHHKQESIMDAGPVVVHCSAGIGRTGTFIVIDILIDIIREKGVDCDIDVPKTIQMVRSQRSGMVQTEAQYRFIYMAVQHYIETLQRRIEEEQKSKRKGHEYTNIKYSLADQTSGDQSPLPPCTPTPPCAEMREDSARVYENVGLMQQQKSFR
Nature of the experiment: Inhibition of recombinant SHP2 (unknown origin) using pNPP as substrate measured after 30 mins. The procedure, abridged:
as §1

Experiment [4] concerns CHO. Nature of the experiment: Cytotoxicity against CHO cells assessed as reduction in cell viability measured after 24 hrs by MTT assay. In kind it is cell-based. To be noted: Cricetulus griseus. The procedure, abridged:
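CHO cells in DMEM with 10% FBS and 1% penicillin-streptomycin, 5% CO2, 37 °C; 5×10^3 cells/well seeded, treated after 24 h with varying compound concentrations for 24 h. MTT then added for 4 h at 37 °C in the dark, medium removed, formazan dissolved in DMSO, OD read at 490 nm.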
Background: Formazan colour is commonly taken as a measure of viable cells.

The test system of experiment [5] is CHO (Cricetulus griseus). Nature of the experiment: Cytotoxicity against Chinese hamster CHO cells assessed as reduction in cell viability measured after 24 hrs by MTT assay.
Experiment [6] deals with T4, Tyrosine-protein phosphatase non-receptor type 1 (Homo sapiens) (UniProt P18031).
T4 sequence (whole entry): T1 sequence (P18031 whole entry)
Nature of the experiment: Inhibition of PTP1B in human HepG2 cells assessed as improvement in insulin-induced 2-NBDG uptake at 20 uM incubated for 24 hrs prior to compound washout followed by insulin stimulation for 20 mins and subsequent 2-NBDG addition measured after 60 mins by FACS analysis relative to control. In kind it is cell-based. The essentials:
(§2)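 HepG2 cells in DMEM with 10% FBS and 1% penicillin-streptomycin, 5% CO2, 37 °C; 5×10^4 cells/well in 24-well plates. Compound exposure 24 h, then two PBS washes. Stimulated with 100 nM insulin for 20 min, then 50 μM 2-NBDG for 60 min. Uptake read by flow cytometry, FL1 channel; pioglitazone as positive control.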

The target in experiment [7] is T4, Tyrosine-protein phosphatase non-receptor type 1 (Homo sapiens). Nature of the experiment: Inhibition of PTP1B in human HepG2 cells assessed as improvement in insulin-induced 2-NBDG uptake at 10 uM incubated for 24 hrs prior to compound washout followed by insulin stimulation for 20 mins and subsequent 2-NBDG addition measured after 60 mins by FACS analysis relative to control. In kind it is cell-based. The procedure, abridged: as §2
In general terms: In flow cytometry, cells or beads pass a laser one at a time.

The target is the same in experiment [8]. Nature of the experiment: Inhibition of PTP1B in human HepG2 cells assessed as improvement in insulin-induced 2-NBDG uptake at 5 uM incubated for 24 hrs prior to compound washout followed by insulin stimulation for 20 mins and subsequent 2-NBDG addition measured after 60 mins by FACS analysis relative to control. In kind it is cell-based. The procedure, abridged:
as §2

Structures are written as SMILES. A value given as a limit tells only on which side of the number the result lay.

`COC(=O)C1=CO[C@@H](O)[C@@H]2C(CO)=CC[C@H]12` [GENIPIN]: the IC50 in experiment [1], in experiment [2] and in experiment [3] was above 500 µM throughout.

Take `O=C(Nc1ccc(-c2ccccc2)cc1)C1=CO[C@@H](O[C@@H]2O[C@H](CO)[C@@H](O)[C@H](O)[C@H]2O)[C@@H]2C(CO)=CC[C@H]12`: in experiment [1], the IC50 is 21.7 µM.

As for `O=C(O)C1=CO[C@@H](O[C@@H]2O[C@H](COCc3ccccc3)[C@@H](OCc3ccccc3)[C@H](OCc3ccccc3)[C@H]2OCc2ccccc2)[C@@H]2C(COCc3ccccc3)=CC[C@H]12`, the IC50 in experiment [1] was 0.38 µM; in experiment [2], 1.32 µM; in experiment [3] it was 3.32 µM; in experiment [4], above 200 µM; in experiment [5], above 200 µM.

On to `COC(=O)C1=CO[C@@H](OC)[C@@H]2C(CO)=CC[C@H]12`, for which the IC50 in experiment [1] is 236 µM.

Turning to `COC(=O)C1=CO[C@@H](O[C@@H]2O[C@H](COCc3ccccc3)[C@@H](OCc3ccccc3)[C@H](OCc3ccccc3)[C@H]2OCc2ccccc2)[C@@H]2C(COCc3ccccc3)=CC[C@H]12`, the half-inhibitory concentration (IC50) is 0.68 µM in experiment [1], 42 µM in experiment [4] and above 200 µM in experiment [5].

For the compound `O=C(Nc1ccccc1)C1=CO[C@@H](O[C@@H]2O[C@H](CO)[C@@H](O)[C@H](O)[C@H]2O)[C@@H]2C(CO)=CC[C@H]12`, the IC50 in experiment [1] is above 100 µM.

For `CCOS(=O)(=O)/C=C/c1ccc(OCC2=CC[C@@H]3C(C(=O)Nc4ccc(Oc5ccc(-c6ccccc6)cc5)cc4)=CO[C@@H](OC)[C@H]23)cc1`, the IC50 in experiment [1] was 0.43 µM; in experiment [2], 0.95 µM; in experiment [3] it was 1.24 µM; in experiment [4] it was above 200 µM; in experiment [5] it was above 200 µM. Moreover, the inhibition in experiment [6] turned out to be 69.6%; in experiment [7] it was 68%; in experiment [8], 38.6%.

With `CCc1ccccc1NC(=O)C1=CO[C@@H](O[C@@H]2O[C@H](CO)[C@@H](O)[C@H](O)[C@H]2O)[C@@H]2C(CO)=CC[C@H]12`, the IC50 in experiment [1] is 18.3 µM; in experiment [2], above 100 µM; in experiment [3], above 100 µM.

On to `CCOS(=O)(=O)/C=C/c1ccc(OCC2=CC[C@@H]3C(C(=O)Nc4ccc(Oc5ccccc5)cc4)=CO[C@@H](OCc4ccccc4)[C@H]23)cc1`, for which the IC50 in experiment [1] was 0.99 µM; in experiment [4], 62 µM; in experiment [5] it was above 200 µM.

Take `CCOS(=O)(=O)/C=C/c1ccc(OCC2=CC[C@@H]3C(C(=O)Nc4ccc(Oc5ccc6ccccc6c5)cc4)=CO[C@@H](OC)[C@H]23)cc1`: the IC50 in experiment [1] was 0.75 µM; in experiment [4] it was above 200 µM; in experiment [5], above 200 µM.

For `CCOS(=O)(=O)/C=C/c1ccc(CNC(=O)C2=CO[C@@H](O[C@@H]3O[C@H](COCc4ccccc4)[C@@H](OCc4ccccc4)[C@H](OCc4ccccc4)[C@H]3OCc3ccccc3)[C@@H]3C(COCc4ccccc4)=CC[C@H]23)cc1`, the values for the IC50 in experiment [1], in experiment [4] and in experiment [5] were 0.35 µM, above 200 µM and above 200 µM, respectively. In addition, the inhibition came to 49.8% in experiment [6], 36.5% in experiment [7] and 43.4% in experiment [8].

`COC(=O)C1=CO[C@@H](O[C@@H]2O[C@H](CO)[C@@H](O)[C@H](O)[C@H]2O)[C@@H]2C(CO)=CC[C@H]12` [GENIPOSIDE]: the IC50 in experiment [1], in experiment [2] and in experiment [3] was above 500 µM throughout.

As for `CCOS(=O)(=O)/C=C/c1ccc(OCC2=CC[C@@H]3C(C(=O)Nc4ccc(Oc5ccc(Br)cc5Cl)cc4)=CO[C@@H](OCc4ccccc4)[C@H]23)cc1`, the IC50 in experiment [1] is 0.41 µM; in experiment [2], 1.29 µM; in experiment [3] it was 3.97 µM; in experiment [4], above 200 µM; in experiment [5], above 200 µM. The results for the inhibition in experiment [6], in experiment [7] and in experiment [8] were 64.4%, 68.3% and 43.8%, respectively.

With `CCOS(=O)(=O)/C=C/c1ccc(OCC2=CC[C@@H]3C(C(=O)Nc4ccc(Oc5ccccc5)cc4)=CO[C@@H](OC)[C@H]23)cc1`, the IC50 is 2.67 µM in experiment [1], above 200 µM in experiment [4] and above 200 µM in experiment [5].

As for `CCOS(=O)(=O)/C=C/c1ccc(OCC2=CC[C@@H]3C(C(=O)OC)=CO[C@@H](OCc4ccccc4)[C@H]23)cc1`, the IC50 in experiment [1] came to 13.2 µM.

For the compound `COc1ccccc1NC(=O)C1=CO[C@@H](O[C@@H]2O[C@H](CO)[C@@H](O)[C@H](O)[C@H]2O)[C@@H]2C(CO)=CC[C@H]12`, the IC50 in experiment [1] was 50.8 µM.

As for `COC(=O)C1=CO[C@@H](OCc2ccccc2)[C@@H]2C(CO)=CC[C@H]12`, the IC50 in experiment [1] is 40.3 µM.

Consider `CCO[C@@H]1OC=C(C(=O)OC)[C@H]2CC=C(CO)[C@@H]12`, for which, in experiment [1], the IC50 turned out to be 64.7 µM.

Regarding `O=C(Nc1ccc(Oc2ccccc2)cc1)C1=CO[C@@H](O[C@@H]2O[C@H](COCc3ccccc3)[C@@H](OCc3ccccc3)[C@H](OCc3ccccc3)[C@H]2OCc2ccccc2)[C@@H]2C(COCc3ccccc3)=CC[C@H]12`, the IC50 in experiment [1] was 0.4 µM; in experiment [4], above 200 µM; in experiment [5], above 200 µM.

Regarding `CCOS(=O)(=O)/C=C/c1ccc(OCC2=CC[C@@H]3C(C(=O)Nc4ccc(Oc5ccc(Br)cc5Cl)cc4)=CO[C@@H](OC)[C@H]23)cc1`, the IC50 is 1.05 µM in experiment [1], above 200 µM in experiment [4] and above 200 µM in experiment [5].

Consider `O=C(Nc1ccc(Oc2ccccc2)cc1)C1=CO[C@@H](O[C@@H]2O[C@H](CO)[C@@H](O)[C@H](O)[C@H]2O)[C@@H]2C(CO)=CC[C@H]12`, for which the IC50 in experiment [1] was found to be 25.2 µM.

For the compound `CC(C)(C)c1ccc(Oc2ccc(NC(=O)C3=CO[C@@H](O[C@@H]4O[C@H](CO)[C@@H](O)[C@H](O)[C@H]4O)[C@@H]4C(CO)=CC[C@H]34)cc2)cc1`, the IC50 is 17.7 µM in experiment [1], above 100 µM in experiment [2] and above 100 µM in experiment [3].

On to `CCc1ccc(CCOc2ccc(CC3SC(=O)NC3=O)cc2)nc1` (centres undefined), for which the inhibition in experiment [6] is 63.5%; in experiment [7], 46%; in experiment [8], 33.8%.

As to `O=C(Nc1ccccc1F)C1=CO[C@@H](O[C@@H]2O[C@H](CO)[C@@H](O)[C@H](O)[C@H]2O)[C@@H]2C(CO)=CC[C@H]12`, the IC50 in experiment [1] was found to be 20.8 µM.
